Experimental data reported in ChEMBL document CHEMBL1142981, “Identification and synthesis of a novel selective partial PPARdelta agonist with full efficacy on lipid metabolism in vitro and in vivo” (J Med Chem, 2007).

Key:
[1] = molecular target: T1, Peroxisome proliferator-activated receptor alpha (Homo sapiens, UniProt Q07869); test: Activity at human liver PPAR alpha expressed in HEK293 cells by PPAR-GAL4 transactivation assay; assay type: cell-based
T1 sequence (Q07869 whole entry): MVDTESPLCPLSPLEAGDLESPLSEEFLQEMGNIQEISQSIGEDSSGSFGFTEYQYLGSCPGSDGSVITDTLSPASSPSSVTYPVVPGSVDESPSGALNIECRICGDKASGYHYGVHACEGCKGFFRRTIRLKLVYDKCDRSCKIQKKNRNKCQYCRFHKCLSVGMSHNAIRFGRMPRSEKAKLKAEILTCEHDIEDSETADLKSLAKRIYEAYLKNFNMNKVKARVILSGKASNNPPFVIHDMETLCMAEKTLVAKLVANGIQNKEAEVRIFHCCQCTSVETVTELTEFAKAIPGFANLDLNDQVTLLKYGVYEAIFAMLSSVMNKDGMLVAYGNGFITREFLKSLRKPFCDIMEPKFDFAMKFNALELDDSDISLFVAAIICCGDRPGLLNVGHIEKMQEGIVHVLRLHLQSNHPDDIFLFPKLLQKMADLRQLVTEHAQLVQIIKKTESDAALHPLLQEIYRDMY

[2] = test system: L6; test: Effect on increase in fatty acid oxidation in rat L6 cells relative to GW-501516; assay type: functional; set-up: concentration or dose not given beside the values
Procedure, shortened: (§1)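 Rat L6 myoblasts differentiated 5 days in 2% serum, then treated 42 h with compound (refreshed at 24 h), followed by 6 h with 0.4 mM palmitate containing [9,10-3H]-palmitic acid on 2% fatty-acid-free BSA. Stopped with 10% TCA; released 3H-H2O collected by overnight equilibration at 50 °C and counted.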

[3] = molecular target: T2, Peroxisome proliferator-activated receptor alpha (Homo sapiens) (UniProt Q07869); test: Activity at human liver PPAR alpha expressed in HEK293 cells by GAL4 transactivation assay relative to NNC61-4655; assay type: cell-based
T2 sequence (whole entry): T1 sequence (Q07869 whole entry)

[4] = test system: L6; test: Effect on fatty acid oxidation in rat L6 cells; assay type: functional, cell-based; procedure, shortened: as §1
[5] = molecular target: T3, Peroxisome proliferator-activated receptor delta (Homo sapiens, UniProt Q03181)
T3 sequence (Q03181 whole entry): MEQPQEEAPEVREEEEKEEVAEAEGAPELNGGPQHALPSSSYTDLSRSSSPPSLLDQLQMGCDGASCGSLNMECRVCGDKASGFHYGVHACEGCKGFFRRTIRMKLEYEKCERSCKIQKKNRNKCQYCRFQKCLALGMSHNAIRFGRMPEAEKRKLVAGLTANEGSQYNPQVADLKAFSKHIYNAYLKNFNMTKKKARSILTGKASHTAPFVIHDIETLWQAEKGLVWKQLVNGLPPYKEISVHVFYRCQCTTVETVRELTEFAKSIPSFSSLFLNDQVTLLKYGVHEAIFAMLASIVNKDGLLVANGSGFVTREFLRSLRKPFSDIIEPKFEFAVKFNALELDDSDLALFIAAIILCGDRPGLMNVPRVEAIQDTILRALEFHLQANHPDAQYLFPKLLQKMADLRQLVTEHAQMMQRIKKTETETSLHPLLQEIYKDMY

[6] = Plasma Cmax in Sprague-Dawley rat at 2.29 mg/kg, po; assay type: ADME, organism-based; set-up: dose 2.29 mg/kg, route oral
Procedure, shortened: (§2)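 Male SD rats received a single p.o. or i.v. dose (n = 8 per route) in 5% ethanol, 10% HPCD and phosphate buffer, pH 7.5-8.0. At 5, 15, 30, 60, 90, 120, 240 and 360 min one rat was sacrificed per time point. EDTA plasma was assayed by high turbulence LC-MS/MS. Cmax and bioavailability were taken from oral dosing; volume of distribution is at steady state.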

[7] = Half life in Sprague-Dawley rat at 2.29 mg/kg, po; assay type: ADME, organism-based; set-up: dose 2.29 mg/kg, route oral; conditions: in vivo
Procedure, shortened: (§3)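 Male SD rats dosed once i.v. or p.o. (n = 8 per route), vehicle 5% ethanol, 10% HPCD, phosphate buffer pH 7.5-8.0. One animal sacrificed at each of 5, 15, 30, 60, 90, 120, 240 and 360 min; EDTA plasma analysed by high turbulence LC-MS/MS. Each data point represents one animal.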

[8] = Oral bioavailability in Sprague-Dawley rat at 2.29 mg/kg; assay type: ADME, organism-based; conditions: in vivo; procedure, shortened: as §2
[9] = molecular target: T4, Peroxisome proliferator-activated receptor gamma (Homo sapiens, UniProt P37231); assay type: cell-based, HEK293
T4 sequence (P37231 whole entry): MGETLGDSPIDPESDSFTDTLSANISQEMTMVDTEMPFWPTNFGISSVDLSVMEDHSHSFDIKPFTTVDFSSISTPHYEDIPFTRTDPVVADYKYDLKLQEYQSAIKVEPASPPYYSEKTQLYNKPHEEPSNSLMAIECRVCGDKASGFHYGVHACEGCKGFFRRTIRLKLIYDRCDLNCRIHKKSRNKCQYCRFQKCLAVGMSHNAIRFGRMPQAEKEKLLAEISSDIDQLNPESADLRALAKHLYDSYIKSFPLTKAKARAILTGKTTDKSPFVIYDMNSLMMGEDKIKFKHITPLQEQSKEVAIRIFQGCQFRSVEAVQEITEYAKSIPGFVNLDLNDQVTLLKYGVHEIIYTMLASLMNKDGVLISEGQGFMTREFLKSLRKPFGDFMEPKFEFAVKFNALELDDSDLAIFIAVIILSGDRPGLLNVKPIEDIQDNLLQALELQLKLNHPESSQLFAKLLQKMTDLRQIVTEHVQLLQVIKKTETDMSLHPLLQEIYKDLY

[10] = Clearance in Sprague-Dawley rat at 1.08 mg/kg, iv; assay type: ADME, organism-based; set-up: dose 1.08 mg/kg, route intravenous; conditions: in vivo; procedure, shortened: as §3
[11] = Volume of distribution in Sprague-Dawley rat at 1.08 mg/kg, iv; assay type: ADME, organism-based; set-up: dose 1.08 mg/kg, route intravenous; conditions: in vivo, read-out: Vss; procedure, shortened: as §2
[12] = Clearance in Sprague-Dawley rat at 0.20 mg/kg, iv; assay type: ADME, organism-based; set-up: dose 0.2 mg/kg, route intravenous; conditions: in vivo, 0.2 mg/kg; procedure, shortened: as §3
[13] = Half life in Sprague-Dawley rat at 0.45 mg/kg, po; assay type: ADME, organism-based; set-up: dose 0.45 mg/kg, route oral; conditions: in vivo
Procedure, shortened: (§4)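 Male SD rats, single oral dose in 5% ethanol/10% HPCD/phosphate buffer pH 7.5-8.0, n = 8. One animal was killed at each of 5, 15, 30, 60, 90, 120, 240 and 360 min. EDTA plasma was analysed by turbulent-flow LC-MS/MS. Cmax, half-life and oral bioavailability were taken from the plasma curves, with bioavailability using a parallel i.v. arm.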

[14] = Volume of distribution in Sprague-Dawley rat at 0.20 mg/kg, iv; assay type: ADME, organism-based; set-up: dose 0.2 mg/kg, route intravenous; conditions: in vivo, 0.2 mg/kg, read-out: Vss; procedure, shortened: as §2
[15] = Plasma Cmax in Sprague-Dawley rat at 0.45 mg/kg, po; assay type: ADME, organism-based; set-up: dose 0.45 mg/kg, route oral; procedure, shortened: as §4
[16] = Half life in Sprague-Dawley rat at 0.43 mg/kg, po; assay type: ADME, organism-based; set-up: dose 0.43 mg/kg, route oral; conditions: in vivo; procedure, shortened: as §3
[17] = Plasma Cmax in Sprague-Dawley rat at 0.43 mg/kg, po; assay type: ADME, organism-based; set-up: dose 0.43 mg/kg, route oral; procedure, shortened: as §2
[18] = Oral bioavailability in Sprague-Dawley rat at 0.45 mg/kg; assay type: ADME, organism-based; conditions: in vivo; procedure, shortened: as §4
[19] = Clearance in Sprague-Dawley rat at 1.18 mg/kg, iv; assay type: ADME, organism-based; set-up: dose 1.18 mg/kg, route intravenous; conditions: in vivo; procedure, shortened: as §3
[20] = Plasma Cmax in Sprague-Dawley rat at 2.35 mg/kg, po; assay type: ADME, organism-based; set-up: dose 2.35 mg/kg, route oral; procedure, shortened: as §2
[21] = Half life in Sprague-Dawley rat at 2.35 mg/kg, po; assay type: ADME, organism-based; set-up: dose 2.35 mg/kg, route oral; conditions: in vivo; procedure, shortened: as §3
[22] = Volume of distribution in Sprague-Dawley rat at 1.18 mg/kg, iv; assay type: ADME, organism-based; set-up: dose 1.18 mg/kg, route intravenous; conditions: in vivo, read-out: Vss; procedure, shortened: as §2
[23] = Oral bioavailability in Sprague-Dawley rat at 2.35 mg/kg; assay type: ADME, organism-based; conditions: in vivo; procedure, shortened: as §2

SMILES | EC50 [1] [nM] | Activity [2] [%] | Efficacy [3] [%] | EC50 [4] [nM] | EC50 [5] [nM] | EC50 [9] [nM] | clearance [12] [mL/min/kg] | half-life [13] [h] | Vd [14] [L/kg] | Cmax [15] [ng/mL] | other results
O=C(O)CCc1ccc(OCC=C(c2ccc(Br)cc2)c2ccc(Br)cc2)cc1 | > 10000 | 69 | > 12 | 212 | 520 |  |  |  |  |  | 
CCO[C@@H](Cc1ccc(OCC=C(c2ccc(Br)cc2)c2ccc(Br)cc2)cc1)C(=O)O | 390 |  | 93 |  | 540 | 590 |  |  |  |  | Cmax [6]: 554 ng/mL; half-life [7]: 1.42 h; bioavailability [8]: 78%; clearance [10]: 21.4 mL/min/kg; Vd [11]: 2.3 L/kg
O=C(O)CCc1cccc(OCC=C(c2ccc(Br)cc2)c2ccc(Br)cc2)c1 |  | 59 | < 10 | 615 | 5900 |  | 27 | 15.9 | 5.3 | 51 | 
O=C(O)Cc1ccc(OCC=C(c2ccc(Br)cc2)c2ccc(Br)cc2)cc1 | > 10000 | 62 | > 14 | 204 | 1100 |  | 6 |  | 1.4 |  | half-life [16]: 7.45 h; Cmax [17]: 252 ng/mL
O=C(O)Cc1cccc(OCC=C(c2ccc(Br)cc2)c2ccc(Br)cc2)c1 | > 10000 | 78 | > 19 | 224 | 830 | > 10000 |  | 2.55 |  | 419 | 
CN(CCOc1ccc(CC2SC(=O)NC2=O)cc1)c1ccccn1 (configuration not stated) [ROSIGLITAZONE] |  | 58 | > 24 | 5000 |  |  |  |  |  |  | 
CC(C)(Oc1ccc(C(=O)c2ccc(Cl)cc2)cc1)C(=O)O [FENOFIBRIC ACID] | > 10000 | 70 | > 94 | 3000 | > 10000 |  |  |  |  |  | 
O=C(O)Cc1ccc(OCC=C(c2ccc(Br)cc2)c2ccc(Br)cc2)c(Cl)c1 |  | 85 | < 10 | 379 | 2300 |  | 7 | 3.02 | 1.4 | 241 | bioavailability [18]: 130%
Cc1cc(SCC=C(c2ccc(Br)cc2)c2ccc(Br)cc2)ccc1OCC(=O)O | > 10000 | 75 | > 22 | 3 | 17 | > 10000 |  |  |  |  | clearance [19]: 10 mL/min/kg; Cmax [20]: 887 ng/mL; half-life [21]: 2.52 h; Vd [22]: 0.9 L/kg; bioavailability [23]: 95%
